Measurements reported in ChEMBL document CHEMBL4616603, “Luciferase-based HMG-CoA reductase degradation assay for activity and selectivity profiling of oxy(lano)sterols” (Bioorg Med Chem, 2020).
The source made the active and inactive calls. The rule behind the calls is not given here.

What was measured:
Type in all cases: cell-based
[1] = molecular target: T1, Sterol regulatory element-binding protein 1 (Homo sapiens) (UniProt P36956); assay: Inhibition of SREBP (unknown origin) expressed in HEK293 cells assessed as reduction in LDLr promotor activity after 24 hrs by luciferase reporter assay
T1 sequence (whole entry): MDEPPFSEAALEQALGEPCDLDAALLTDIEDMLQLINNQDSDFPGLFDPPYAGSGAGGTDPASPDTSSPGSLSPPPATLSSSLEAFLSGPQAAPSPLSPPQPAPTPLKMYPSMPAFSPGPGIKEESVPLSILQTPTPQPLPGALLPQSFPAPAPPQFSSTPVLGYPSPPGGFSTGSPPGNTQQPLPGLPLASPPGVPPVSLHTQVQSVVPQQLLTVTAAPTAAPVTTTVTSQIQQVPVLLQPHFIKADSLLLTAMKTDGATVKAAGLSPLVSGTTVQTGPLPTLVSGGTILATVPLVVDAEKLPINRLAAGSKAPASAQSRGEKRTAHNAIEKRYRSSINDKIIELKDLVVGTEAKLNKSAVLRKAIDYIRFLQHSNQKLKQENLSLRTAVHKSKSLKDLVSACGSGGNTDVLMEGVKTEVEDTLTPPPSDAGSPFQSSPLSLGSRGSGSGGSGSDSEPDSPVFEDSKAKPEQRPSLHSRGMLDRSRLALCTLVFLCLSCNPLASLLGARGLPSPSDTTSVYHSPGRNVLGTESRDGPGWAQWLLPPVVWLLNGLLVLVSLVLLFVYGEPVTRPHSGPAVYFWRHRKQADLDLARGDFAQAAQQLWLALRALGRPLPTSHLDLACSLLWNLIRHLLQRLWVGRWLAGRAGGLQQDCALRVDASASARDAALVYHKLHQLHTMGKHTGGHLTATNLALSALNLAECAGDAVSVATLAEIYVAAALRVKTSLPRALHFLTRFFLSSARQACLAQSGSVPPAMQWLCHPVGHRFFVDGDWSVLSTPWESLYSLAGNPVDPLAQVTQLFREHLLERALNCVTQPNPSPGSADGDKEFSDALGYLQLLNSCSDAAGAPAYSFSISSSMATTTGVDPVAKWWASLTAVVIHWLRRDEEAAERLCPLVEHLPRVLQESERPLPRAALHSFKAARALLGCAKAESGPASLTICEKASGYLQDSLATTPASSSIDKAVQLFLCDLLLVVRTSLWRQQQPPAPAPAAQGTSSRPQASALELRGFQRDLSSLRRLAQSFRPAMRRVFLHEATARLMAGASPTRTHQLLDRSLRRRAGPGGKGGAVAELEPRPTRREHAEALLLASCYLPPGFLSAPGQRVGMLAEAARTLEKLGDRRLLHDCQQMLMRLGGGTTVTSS
Method in brief: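 HEK293 cells transiently co-transfected with pGL4-LDLr-luciferase and pCMV-beta-galactosidase. After 24 h the medium was changed to DMEM with 10% LPDS, compounds were added, and culture continued for 24 h. Luciferase was read and normalized to beta-galactosidase activity. Mean ± SD, n = 3.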

[2] = molecular target: T2, 3-hydroxy-3-methylglutaryl-coenzyme A reductase (Homo sapiens) (UniProt P04035); assay: (§1) Induction of human HMGCR-dCat-ELuc degradation expressed in HEK293 cells assessed as reduction in luciferase activity after 4 hrs by luciferase reporter assay
T2 sequence (whole entry): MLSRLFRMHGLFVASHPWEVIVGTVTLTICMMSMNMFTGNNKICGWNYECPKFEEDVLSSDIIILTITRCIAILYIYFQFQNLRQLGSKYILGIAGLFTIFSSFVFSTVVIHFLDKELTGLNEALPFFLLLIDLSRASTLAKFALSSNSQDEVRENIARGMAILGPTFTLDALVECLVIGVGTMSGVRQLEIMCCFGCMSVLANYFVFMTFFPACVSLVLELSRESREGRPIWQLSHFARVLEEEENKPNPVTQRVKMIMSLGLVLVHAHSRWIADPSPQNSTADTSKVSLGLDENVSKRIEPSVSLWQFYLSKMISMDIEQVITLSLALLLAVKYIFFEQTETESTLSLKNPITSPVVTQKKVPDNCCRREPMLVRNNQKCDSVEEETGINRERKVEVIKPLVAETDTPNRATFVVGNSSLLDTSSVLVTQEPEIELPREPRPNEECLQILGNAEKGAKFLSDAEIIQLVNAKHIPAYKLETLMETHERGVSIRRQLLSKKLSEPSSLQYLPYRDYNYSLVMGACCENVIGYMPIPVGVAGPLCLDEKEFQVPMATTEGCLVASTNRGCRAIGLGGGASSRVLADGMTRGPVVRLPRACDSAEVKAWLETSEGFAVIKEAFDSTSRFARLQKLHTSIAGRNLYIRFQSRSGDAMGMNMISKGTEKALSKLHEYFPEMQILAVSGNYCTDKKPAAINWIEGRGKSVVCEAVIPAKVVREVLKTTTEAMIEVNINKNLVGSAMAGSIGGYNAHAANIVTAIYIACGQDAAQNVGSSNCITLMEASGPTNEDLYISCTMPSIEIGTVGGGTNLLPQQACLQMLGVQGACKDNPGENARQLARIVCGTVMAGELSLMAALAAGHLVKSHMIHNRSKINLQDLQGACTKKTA
Method in brief: (§2)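 HEK293 clone stably expressing HMGCR-dCat-ELuc, kept under 0.4 mg/mL G418 and picked from limiting-dilution clones. Cells exposed to compound for 4 h, then luciferase activity read as a measure of reporter protein level. Compounds came from 10 mM DMSO stocks (ethanol stock for 25HC). SD of triplicate experiments.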

[3] = molecular target: T2, 3-hydroxy-3-methylglutaryl-coenzyme A reductase (Homo sapiens); assay: Induction of human HMGCR-dCat-ELuc degradation expressed in HEK293 cells assessed as reduction in luciferase activity measured after 8 hrs in presence of SQS inhibitor TAK-475 by luciferase reporter assay
Method in brief: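 Stable HEK293 HMGCR-dCat-ELuc clone (G418-selected, single clone) was given graded compound concentrations together with 10 µM TAK-475 (SQS inhibitor) for 8 h. The read-out was luciferase activity. Data are mean and SD of biological replicates, n = 4.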

[4] = molecular target: T2, 3-hydroxy-3-methylglutaryl-coenzyme A reductase (Homo sapiens); assay: Induction of human HMGCR-dCat-ELuc degradation expressed in HEK293 cells assessed as reduction in luciferase activity measured after 8 hrs by luciferase reporter assay
Method in brief: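 Stable HEK293 clone expressing HMGCR-dCat-ELuc, selected with 0.4 mg/mL G418 and isolated by limiting dilution. Cells were given graded compound concentrations without TAK-475 for 8 h. HMGCR-dCat-ELuc level was read as luciferase activity. Data are mean and SD.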

[5] = molecular target: T2, 3-hydroxy-3-methylglutaryl-coenzyme A reductase (Homo sapiens); assay: Induction of human HMGCR-dCat-ELuc degradation expressed in HEK293 cells assessed as reduction in luciferase activity at 10 uM measured at <4 hrs in presence of VCP inhibitor CB5083 by luciferase reporter assay
Method in brief: (§3)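 Time-course degradation assay in the stable HMGCR-dCat-ELuc HEK293 line. Compound at 10 µM, alone or together with the VCP inhibitor CB5083 at 10 µM, for the indicated times. Reporter level read by luciferase activity.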

[6] = molecular target: T2, 3-hydroxy-3-methylglutaryl-coenzyme A reductase (Homo sapiens); assay: Induction of human HMGCR-dCat-ELuc degradation expressed in HEK293 cells assessed as reduction in luciferase activity at 10 uM measured at <4 hrs by luciferase reporter assay; method in brief: as §3
[7] = molecular target: T3, 3-hydroxy-3-methylglutaryl-coenzyme A reductase (Homo sapiens, UniProt P04035); assay: as §1; method in brief: as §2
T3 sequence (P04035 whole entry): T2 sequence (whole entry)

[8] = molecular target: T2, 3-hydroxy-3-methylglutaryl-coenzyme A reductase (Homo sapiens); assay: Induction of human HMGCR-dCat-ELuc degradation expressed in HEK293 cells assessed as reduction in luciferase activity after 8 hrs by luciferase reporter assay
Method in brief: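 Stable HMGCR-dCat-ELuc HEK293 clone (G418 0.4 mg/mL selection) treated for 8 h, then assayed for luciferase activity. In some runs, cells were co-treated with the SQS inhibitor TAK-475 at 10 µM. Mean and SD from biological replicates (n = 4 or 8).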

Structure (SMILES)	inhibition [1]	Activity [2]	further results
C[C@H](CCC1OC1(C)C)[C@H]1CC[C@@]2(C)C3=C(CC[C@]12C)[C@@]1(C)CC[C@H](O)C(C)(C)[C@@H]1CC3 (stereo partly drawn)	Active	Active	
CC(=O)N1CCN(c2ccc(OCC3COC(Cn4ccnc4)(c4ccc(Cl)cc4Cl)O3)cc2)CC1 (stereo not drawn)			Activity [3]: inactive; Activity [4]: Dose-dependent effect
CC(C)CCC[C@@H](C)[C@H]1CC[C@H]2[C@@H]3CC=C4C[C@@H](O)CC[C@]4(CO)[C@H]3CC[C@]12C	inactive	inactive	
C[C@H](CCC(O)C(C)(C)O)[C@H]1CC[C@@]2(C)C3=C(CC[C@]12C)[C@@]1(C)CC[C@H](O)C(C)(C)[C@@H]1CC3 (stereo partly drawn)	Active	Active	
C[C@H](CCCC(C)(C)O)[C@H]1CC[C@H]2[C@@H]3C[C@@H](O)[C@@]4(O)C[C@@H](O)CC[C@]4(C)[C@H]3CC[C@]12C	inactive	Active	
CC(C)OP(=O)(OC(C)C)C(Cc1cc(C(C)(C)C)c(O)c(C(C)(C)C)c1)P(=O)(OC(C)C)OC(C)C [APOMINE]	inactive	Dose-dependent effect	Activity [5]: inactive; Activity [6]: Active; EC50 [7]: 470 nM
C[C@H](CCCC(C)(C)O)[C@H]1CC[C@@]2(C)C3=C(CC[C@]12C)[C@@]1(C)CC[C@H](O)C(C)(C)[C@@H]1CC3	Active	Active	
CC(C)CCC[C@@H](C)[C@H]1CC[C@@]2(C)C3=C(C(=O)C[C@]12C)[C@@]1(C)CC[C@H](O)C(C)(C)[C@@H]1CC3=O	inactive	Active	
CC(C)CCC[C@@H](C)[C@H]1CC[C@H]2[C@@H]3C[C@@H](O)[C@@]4(O)C[C@@H](O)CC[C@]4(C)[C@H]3CC[C@]12C	inactive	Active	
C[C@H](CCCC(C)(C)O)[C@H]1CC[C@H]2[C@@H]3CC=C4C[C@@H](O)CC[C@]4(C)[C@H]3CC[C@]12C	Active	Dose-dependent effect	EC50 [7]: 630 nM
CC(C)CCC[C@@H](C)[C@H]1CC[C@@]2(C)C3=C(CC[C@]12C)[C@@]1(C)CC[C@H](O)C(C)(C)[C@@H]1CC3	inactive	inactive	
CC(C)CCC[C@@H](C)[C@H]1CC[C@H]2[C@@H]3CC=C4C(C)(C)[C@@H](O)CC[C@]4(C)[C@H]3CC[C@]12C	inactive	inactive	
C[C@H](CCCC(C)(C)O)[C@H]1CC[C@H]2[C@@H]3CCC4=CC(=O)CC[C@]4(C)[C@H]3CC[C@]12C	Active	inactive	
COc1cccc([C@H]2O[C@H](CC(=O)N3CCC(CC(=O)O)CC3)C(=O)N(CC(C)(C)COC(C)=O)c3ccc(Cl)cc32)c1OC			Activity [8]: inactive
C[C@H](CCCO)[C@H]1CC[C@@]2(C)C3=C(CC[C@]12C)[C@@]1(C)CC[C@H](O)C(C)(C)[C@@H]1CC3	inactive	Active	
